Compound activity as filed in PubChem.
A selection: hits, their analogues and other compounds. The true share with any hit is near 1.4%.
Fh CTSL1 inh = Fasciola hepatica cathepsin L1 inhibitors, primary screen, counter-screen for PFM18AAP inhibitor project, biochemical, QFRET, fluorogenic peptide substrate. recombinant F. hepatica cathepsin L1, Z-Leu-Arg-MCA fluorescence. inhibition, % at 5.96 µM. 300,000 compounds, 0.49% hits. AID 1906, 2009;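 active = inhibition above the mean of all tested compounds plus 3 SD, set per screening campaign, cut at about 17% in these data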
UCH37 inh = inhibitors of human UCH37 deubiquitinase, primary screen, biochemical, Ub-AMC cleavage, fluorescence; Ubiquitin carboxyl-terminal hydrolase isozyme L5 (Homo sapiens), Q9Y5K5; purified proteasome/UCH37; inhibition, % (no concentration beside the values); 330,000 compounds, 0.33% hits;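 active = mean inhibition over replicate wells above about 20%, limit read from the data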
Target sequence (Q9Y5K5 whole entry, looked up): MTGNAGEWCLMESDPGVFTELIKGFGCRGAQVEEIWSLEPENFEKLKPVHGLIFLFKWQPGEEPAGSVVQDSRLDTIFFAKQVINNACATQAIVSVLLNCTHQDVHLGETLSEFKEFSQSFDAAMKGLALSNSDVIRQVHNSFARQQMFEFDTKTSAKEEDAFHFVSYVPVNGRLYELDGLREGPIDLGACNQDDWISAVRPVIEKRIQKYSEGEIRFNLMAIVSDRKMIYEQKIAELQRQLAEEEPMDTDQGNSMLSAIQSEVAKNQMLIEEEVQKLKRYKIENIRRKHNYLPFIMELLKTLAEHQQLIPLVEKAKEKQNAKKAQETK
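Reagent: Ub-AMC substrate; assay system: Proteasome-associated human UCH37 deubiquitinase; controls: no-proteasome and no-compound wells; read-out: % inhibition of Ub-AMC cleavage fluorescence; timing: 30 min preincubation with enzyme, 25 min cleavage at room temperature; signal: AMC fluorescence from Ub-AMC cleavage, excitation 355 nm, emission 460 nm; buffer or medium: Tris-HCl pH 7.4 plus ovalbumin, ATP-MgCl2, DTT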
UBC9 SUMO inh = inhibitors of in vitro SUMOylation cascade, primary screen, biochemical, HTRF, uHTS; HTRF SUMOylation assay, SAE1/SAE2 + UBC9; AID 2006, 2009; 290,000 compounds, 0.36% hits; inhibition, % at 35 µM; in the data active = inhibition above about 50%, passing the limit was not always enough
Target sequence (P63279 whole entry, looked up): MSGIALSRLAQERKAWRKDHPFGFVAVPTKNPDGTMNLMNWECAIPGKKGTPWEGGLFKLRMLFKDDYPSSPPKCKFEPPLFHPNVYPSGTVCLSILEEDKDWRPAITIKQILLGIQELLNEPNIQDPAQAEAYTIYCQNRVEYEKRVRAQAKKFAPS
Neddylation inh = inhibitors of cullin neddylation, primary screen, biochemical, TR-FRET, uHTS, NAE and Ubc12. inhibition, % at 25 µM. 360,000 compounds, 0.58% hits. AID 651699, 2012; in the data active = inhibition above about 36%
A number is an active result; - = inactive; . = no result shown.

SMILES	Fh CTSL1 inh	UCH37 inh	UBC9 SUMO inh	Neddylation inh
O=C1C(Cl)=C(NCCN2CCCCC2)C(=O)c2ccccc21	53.6	40.6	-	-
Cc1cccc(N2CC(C(=O)NCCC3=CCCCC3)CC2=O)c1C (stereo not given)	-	23	.	-
CCC(=O)Oc1oc(-c2ccccc2)nc1C=Nc1ccccc1OC	25	-	-	-
N#CCCn1[nH]c(-c2ccccc2)cc1=O	-	-	69	-
Cn1c(=O)c2nc(Cl)c(-c3ccccc3)nc2n(C)c1=O	-	-	-	-
COc1ccc(-c2nn(-c3ccccc3)cc2CNCc2cccnc2)c(F)c1	-	-	-	-
CCOc1ccc(-c2cc(C(=O)N/N=C/c3cccnc3)c3ccccc3n2)cc1	-	.	-	53.0
O=C(NN=Cc1ccc[nH]1)c1ccc(COc2cccc3cccnc23)cc1	.	-	.	.
O=C(NCc1cccnc1)c1ccccc1NS(=O)(=O)c1ccc(Br)cc1	.	-	.	-
CC(C)c1ccc2[nH]c3c(c2c1)CCC/C3=N\NC(=O)c1ccncc1	-	.	-	-
O=C(NN=Cc1cc2c(cc1[N+](=O)[O-])OCO2)c1ccccn1	.	-	.	.
CCN(CC)C(=O)CC(c1ccc(F)cc1)c1ccco1 (stereo not given)	49	-	-	-
N#C/C(=C\c1cn(CCOc2ccccc2F)c2ccccc12)C(=O)NCc1cccs1	-	-	-	-
COc1ccc2nc(CC(C)(C)CC(=O)O)c[n+]([O-])c2c1	-	-	-	51
COc1ccc(C(c2c(NC(=O)c3ccccc3)sc(C)c2C)N2CCN(CCO)CC2)cc1 (stereo not given)	-	-	-	-
Clc1cccc(Cl)c1C1Nc2cccc3cccc(c23)N1	-	.	56	-
O=C(O)CCC(=O)N1CN2CN(C(=O)CCC(=O)O)CC([N+](=O)[O-])(C2)C1	-	-	-	-
CC(NC(=O)OC(C)(C)C)C(=O)Oc1ccc2ccc(=O)oc2c1 (stereo not given)	-	-	52	.
O=[N+]([O-])c1c(NCCCO)cc(SCc2ccco2)c2nonc12	-	-	90	-
CCn1c(C)c(C(=O)c2ccccc2)c(C#N)c1C(=O)O	18.1	-	-	-
COc1ccc(NC(=O)COc2ccc(C=NNC(=O)c3cccnc3)cc2OC)cc1	.	-	.	.
CCOC(=O)C1=C(C)N=c2sc(=Cc3ccc(OCC(=O)O)cc3)c(=O)n2C1c1ccc(OC(C)C)cc1 (stereo not given)	.	-	.	.
O=C(/C=C/c1ccncc1)c1ccc(NC(=O)c2ccccc2F)cc1	-	-	70	-
O=C1C(Nc2ccc(O)cc2)=C/C(=N/S(=O)(=O)c2cccs2)c2ccccc21	.	.	-	-
CC(C)(C)c1ccc(-c2n[nH]c(=S)n2N=Cc2ccncc2)cc1	.	-	.	.
SMILES	Fh CTSL1 inh	UCH37 inh	UBC9 SUMO inh	Neddylation inh
COc1ccccc1C=NNC(=S)Nc1cccnc1	.	-	.	.
Oc1ccccc1/C=N/NC(=S)NC1CC2CC1C1C=CCC21 (stereo not given)	-	.	-	53
O=C(Cn1cncn1)NN=Cc1ccccc1O	.	-	.	.
Nc1cccc2c(O)cccc12	-	-	.	44.5
CCN(CC)S(=O)(=O)c1ccc2c3c(cccc13)C(=O)N2	-	-	-	48.5
COc1ccc(C)cc1NC(=O)C(OC(=O)CNC(=O)c1cc(C)cc(C)c1)c1ccccc1 (stereo not given)	-	-	-	-
CN1CCN(C2=C(Cl)C(=O)N(c3cccc(Cl)c3)C2=O)CC1	23.4	-	-	-
Cc1ccc(C(=O)Oc2oc(-c3ccco3)nc2C=Nc2ccccc2)cc1	.	.	-	.
CC(C)(C)C(=O)Cn1ncc(N2CCOCC2)c(Br)c1=O	-	-	-	-
C[C@H]1CN(C2CCCCC2)C(=O)[C@@H]1CC(=O)NCc1ccccc1	-	-	-	-
O=[N+]([O-])c1cccc(C=Nn2c(-c3cccnc3)n[nH]c2=S)c1	.	-	.	.
CC(C)C(=O)NC(c1ccc(Cl)cc1Cl)c1ccc2cccnc2c1O (stereo not given)	-	-	77	-
O=C(N/N=C/c1cccc(F)c1)c1cc(-c2ccco2)nc2ccccc12	-	.	79	40
O=C(CC=NOCc1ccc(Cl)cc1)c1cnc(-c2ccccc2)s1	.	-	.	.
Cc1ccc(N(C)S(=O)(=O)c2ccc(-c3ccc(=O)[nH]n3)s2)cc1C	-	-	-	-
Cc1ccc(C(=O)Nc2scc(-c3ccccc3)c2C(=O)O)cc1	-	-	.	41.5
Cc1cccc(NC2SC(=O)N(CC(=O)O)C2=O)c1 (stereo not given)	-	-	-	-
Cc1ccc(NC(=O)CN2C(=O)S/C(=C\c3cccn3-c3cccc(C(=O)O)c3)C2=O)cc1C	-	-	64.4	-
COc1ccc(NCC(=O)NN=CC2CCCCC2)cc1	.	-	.	.
COc1ccc2oc(C(=O)NC3(C)CCS(=O)(=O)C3)c(C)c2c1 (stereo not given)	-	-	.	58
Cc1cc(C)cc(Oc2coc3cc(O)ccc3c2=O)c1	17	-	-	.
COc1ccc(C=NNC(=O)c2ccccc2OC)cc1COc1ccc(C)cc1	.	-	.	.
COc1ccc(S(=O)(=O)Nc2ccccc2C(=O)NCc2cccnc2)cc1C	-	-	-	40.4
COC(=O)C1CCN(c2nc3ccccc3nc2C(C#N)C(=O)NCCc2ccccc2)CC1 (stereo not given)	-	-	-	-
COc1cc(C=NNC(=O)C2COc3ccccc3O2)cc(OC)c1OC (stereo not given)	.	-	.	.
SMILES	Fh CTSL1 inh	UCH37 inh	UBC9 SUMO inh	Neddylation inh
CSc1ccc(/C=C/C(=O)OCC(=O)NCC2CCCO2)cc1 (stereo not given)	.	-	.	66.5
COc1cc(OC)cc(C(=O)NC(=S)NNC(=O)[C@H]2C[C@@H]2c2ccccc2)c1	-	-	-	58
Cc1cc(/C=C2\C(=N)N3N=C(S(C)(=O)=O)SC3=NC2=O)c(C)n1Cc1ccccc1	-	-	-	50.7
Cc1cccc(NC(=O)CCC(=O)NN=Cc2ccncc2)c1	.	-	.	.
CC(/C=C/c1ccccc1)=NNc1nc(-c2ccccc2)cs1	.	-	.	.
O=C(Nc1ccc(Cl)cc1)Nc1nnc(-c2ccncc2)s1	-	-	-	-
Cc1ccc(-n2ccnc(SCC(=O)NC3CCCCC3)c2=O)cc1F	25.3	-	.	-
CCC(=O)NC(c1ccc(Cl)cc1Cl)c1ccc2cccnc2c1O (stereo not given)	-	.	50	-
[O-][N+]1=c2ccc(Nc3ccccc3)cc2=NC12CCCCC2	19.5	-	79.2	-
COc1cc(C=NNC(=O)c2ccncc2)cc(OC)c1OC	.	-	.	.
CC(C)n1c(N=Cc2c[nH]c3ccccc23)nc2ccccc21	.	-	.	.
CCOc1ccc(N(C)S(=O)(=O)c2ccc(-c3ccc(=O)[nH]n3)s2)cc1	40	-	-	-
CCCOc1ccc(C=NNC(=O)C2CC2)c(OCCC)c1	.	-	.	.
CC(=O)c1ccc(-c2ccc(C(=O)Nc3nc(-c4ccccn4)cs3)o2)cc1	.	-	.	36
O=c1[nH]n2c(=O)c3c([nH]c2c1N=Nc1cccc(Cl)c1)CCCC3	-	-	-	-
